According to ChEMBL document CHEMBL1770147, “Synthesis and antifungal activity of functionalized 2,3-spirostane isomers” (2011):
≈ marks a conversion by molar mass, not a printed value.

Assays:
Assay type in all cases: functional
Nakaseomyces glabratus [1] = assay: Antifungal activity against Candida glabrata ATCC 48435 assessed as reduction in growth after 48 hrs by broth microdilution method relative to control
Procedure, shortened: (§1)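 Growth was read as absorbance at 530 nm after incubation at 35 °C for 48 h. Percent reduction was calculated relative to control wells containing no antifungal, alongside a visual comparison of turbidity with those wells.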

Candida albicans [2] = assay: Antifungal activity against Candida albicans ATCC 10231 assessed as reduction in growth after 48 hrs by broth microdilution method relative to control; procedure, shortened: as §1
Aspergillus fumigatus [3] = assay: Antifungal activity against Aspergillus fumigatus ATCC 16424 reduction in growth after 48 hrs by broth microdilution method relative to control; procedure, shortened: as §1
Cryptococcus neoformans [4] = assay: Antifungal activity against Cryptococcus neoformans ATCC 36556 assessed as reduction in growth after 48 hrs by broth microdilution method relative to control; procedure, shortened: as §1
Aspergillus fumigatus [5] = assay: Antifungal activity against Aspergillus fumigatus ATCC 16424 after 48 hrs by broth microdilution method; settings: ATCC 16424, 48 h
Procedure, shortened: (§2)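 Plates were incubated at 35 °C for 48 h. MIC was reported only where both criteria held: turbidity clearly lower than in control wells without antifungal on visual comparison, and growth reduced by more than 50% relative to those controls, measured as absorbance at 530 nm.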

Cryptococcus neoformans [6] = assay: Antifungal activity against Cryptococcus neoformans ATCC 36556 after 48 hrs by broth microdilution method; settings: ATCC 36556, 48 h; procedure, shortened: as §2
Nakaseomyces glabratus [7] = assay: Antifungal activity against Candida glabrata ATCC 48435 after 48 hrs by broth microdilution method; settings: ATCC 48435, 48 h; procedure, shortened: as §2
Candida albicans [8] = assay: Antifungal activity against Candida albicans ATCC 10231 after 48 hrs by broth microdilution method; settings: ATCC 10231, 48 h; procedure, shortened: as §2

| Structure (SMILES) | inhibition (INH) (Nakaseomyces glabratus [1]) | inhibition (INH) (Candida albicans [2]) | inhibition (INH) (Aspergillus fumigatus [3]) | inhibition (INH) (Cryptococcus neoformans [4]) | MIC50 (Aspergillus fumigatus [5]) | MIC50 (Cryptococcus neoformans [6]) | MIC50 (Nakaseomyces glabratus [7]) | MIC50 (Candida albicans [8]) |
| --- | --- | --- | --- | --- | --- | --- | --- | --- |
| CC(=O)O[C@H]1C[C@@]2(C)[C@@H](CC[C@@H]3[C@@H]2CC[C@]2(C)[C@@H]4[C@H](C[C@@H]32)O[C@]2(CC[C@@H](C)CO2)[C@H]4C)C[C@@H]1O | <25% | <25% | <25% | <25% |  |  |  |  |
| CC(=O)O[C@H]1C[C@@H]2CC[C@@H]3[C@H](CC[C@]4(C)[C@@H]5[C@H](C[C@@H]34)O[C@]3(CC[C@@H](C)CO3)[C@H]5C)[C@@]2(C)C[C@@H]1O | <25% | <25% | <25% | <25% |  |  |  |  |
| CC(=O)O[C@@H]1C[C@@]2(C)[C@@H](CC[C@@H]3[C@@H]2CC[C@]2(C)[C@@H]4[C@H](C[C@@H]32)O[C@]2(CC[C@@H](C)CO2)[C@H]4C)C[C@H]1O |  |  |  |  | > 128 µg/mL | 62.5 µg/mL (≈ 132 µM) | 6.25 µg/mL (≈ 13.2 µM) | 16 µg/mL (≈ 33.7 µM) |
| CC(=O)O[C@@H]1C[C@@H]2CC[C@@H]3[C@H](CC[C@]4(C)[C@@H]5[C@H](C[C@@H]34)O[C@]3(CC[C@@H](C)CO3)[C@H]5C)[C@@]2(C)C[C@@H]1O | <25% | <25% | <25% | <25% |  |  |  |  |
| C[C@@H]1CC[C@@]2(OC1)O[C@H]1C[C@H]3[C@@H]4CC[C@H]5C[C@@H](O)[C@H](O)C[C@]5(C)[C@H]4CC[C@]3(C)[C@H]1[C@@H]2C | <25% | <25% | <25% | <25% |  |  |  |  |
| CC(=O)O[C@@H]1C[C@@]2(C)[C@@H](CC[C@@H]3[C@@H]2CC[C@]2(C)[C@@H]4[C@H](C[C@@H]32)O[C@]2(CC[C@@H](C)CO2)[C@H]4C)CC1=O | <25% |  |  | <25% | > 128 µg/mL |  |  | 32 µg/mL (≈ 67.7 µM) |
| CC(=O)O[C@H]1C[C@@]2(C)[C@@H](CC[C@@H]3[C@@H]2CC[C@]2(C)[C@@H]4[C@H](C[C@@H]32)O[C@]2(CC[C@@H](C)CO2)[C@H]4C)C[C@H]1O | <25% | <25% | <25% | <25% |  |  |  |  |
| C[C@@H]1CC[C@@]2(OC1)O[C@H]1C[C@H]3[C@@H]4CC[C@H]5CC(=O)CC[C@]5(C)[C@H]4CC[C@]3(C)[C@H]1[C@@H]2C | <25% | <25% | <25% | <25% |  |  |  |  |
| C[C@@H]1CC[C@@]2(OC1)O[C@H]1C[C@H]3[C@@H]4CC[C@H]5C[C@@H](O)CC[C@]5(C)[C@H]4CC[C@]3(C)[C@H]1[C@@H]2C [TIGOGENIN] |  | <25% |  | <25% | 16 µg/mL (≈ 38.4 µM) |  | > 62.5 µg/mL |  |
